The values below come from ChEMBL document CHEMBL1154156, “Natural tanshinone-like heterocyclic-fused ortho-quinones from regioselective Diels-Alder reaction: synthesis and cytotoxicity evaluation” (Eur J Med Chem, 2009).

A short description of assay [1]: Cytotoxicity against human GLC82 cells after 48 hrs by MTT assay. The format is functional, cell-based. The gist of the method:
(§1)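 Human cells (GLC-82 lung adenocarcinoma; CNE2 nasopharyngeal carcinoma) were seeded at 1×10⁴ per well and incubated overnight. They were then exposed for 48 h to increasing compound concentrations (0–100). MTT (5 mg/mL stock) was added for 4 h at 37 °C, and unconverted MTT was removed before plate-reader absorbance. Runs were in quadruplicate, with viability as % of untreated control. IC50 is the concentration reducing mean viability to 50%.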

Assay [2] in a line: Cytotoxicity against human CNE2 cells after 48 hrs by MTT assay. The format is functional, cell-based, CNE-2. The gist of the method: as §1
The mark [3] stands for this setting: Homo sapiens, GLC82, 48 h, read-out: IC50.
[4] abbreviates: Homo sapiens, CNE-2, 48 h, read-out: IC50.

As for `O=C1C(=O)c2c(-c3ccccc3)csc2-c2ccccc21`, the IC50 in assay [1] (setting [3]) worked out at 20.1 µM.
With `CC(=O)Nc1c(C)cc(C)c2c1C(=O)C(=O)c1c(-c3ccccc3)coc1-2`, the concentration for half-maximal inhibition (IC50) in assay [1] (setting [3]) was 7.2 µM; in assay [2] (setting [4]) it was 4.8 µM.
As to `CC(=O)Nc1c(C)cc(C)c2c1C(=O)C(=O)c1c(-c3ccccc3)csc1-2`, the IC50 in assay [1] (setting [3]) came to 5 µM; in assay [2] (setting [4]) it was 4.1 µM.
As for `Cc1cc(C)c2c(c1)C(=O)C(=O)c1c(-c3ccc(F)cc3)coc1-2`, the 50% inhibitory concentration (IC50) result in assay [1] (glc82) and in assay [2] (cne-2) was “ND(Insoluble)” throughout.
Regarding `CC(=O)Nc1c(C)cc(C)c2c1C(=O)C(=O)c1c(-c3ccc(Cl)cc3)coc1-2`, the 50% inhibitory concentration (IC50) in assay [1] (setting [3]) stood at 6 µM; in assay [2] (setting [4]), 9.2 µM.
Turning to `CC(=O)Nc1c(C)cc(C)c2c1C(=O)C(=O)c1c(-c3ccccc3C)csc1-2`, the half-inhibitory concentration (IC50) in assay [2] (setting [4]) came out at 4.2 µM.
For `CC(=O)Nc1c(C)cc(C)c2c1C(=O)C(=O)c1c(-c3ccc(F)cc3)coc1-2`, the IC50 in assay [1] (setting [3]) was determined as 8.9 µM.
`Cc1cc(C)c2c(c1)C(=O)C(=O)c1cc(C)oc1-2`: the half-maximal inhibitory concentration (IC50) entry in assay [1] (glc82) and in assay [2] (cne-2) was “ND(Insoluble)” in each case.
As to `CC(=O)Nc1c(C)cc(C)c2c1C(=O)C(=O)c1c(-c3ccc(F)cc3)csc1-2`, the values for the half-inhibitory concentration (IC50) in assay [1] (setting [3]) and in assay [2] (setting [4]) were 3.9 µM and 4.6 µM, respectively.
In the case of `Cc1cc(C)c2c(c1)C(=O)C(=O)c1c(-c3ccc(C)c(C)c3)coc1-2`, the half-maximal inhibitory concentration (IC50) entry in assay [1] (glc82) and in assay [2] (cne-2) was “ND(Insoluble)” each time.
Consider `Cc1cc(C)c2c(c1)C(=O)C(=O)c1c(-c3ccccc3)coc1-2`, for which the IC50 in assay [1] (setting [3]) and in assay [2] (setting [4]) was over 25 µM throughout.
For `Cc1cc(C)c2c(c1)C(=O)C(=O)c1c(-c3ccc(Cl)cc3)coc1-2`, the half-inhibitory concentration (IC50) entry in assay [1] (glc82) and in assay [2] (cne-2) was “ND(Insoluble)” each time.
As to `O=C1C(=O)c2c(-c3ccc(Cl)cc3)coc2-c2cccc(N3C(=O)CCC3=O)c21`, the IC50 in assay [1] (setting [3]) is 1.6 µM; in assay [2] (setting [4]), 2 µM.
With `CC(=O)Nc1c(C)cc(C)c2c1C(=O)C(=O)c1c(-c3ccc(Cl)cc3)csc1-2`, the concentration for half-maximal inhibition (IC50) in assay [1] (setting [3]) came to 7.5 µM; in assay [2] (setting [4]) it was 6.8 µM.
Consider `CC(=O)Nc1c(C)cc(C)c2c1C(=O)C(=O)c1c(-c3ccc(C)c(C)c3)coc1-2`, for which the half-inhibitory concentration (IC50) entry in assay [1] (glc82) and in assay [2] (cne-2) was “ND(Insoluble)” in each case.
For `CC(=O)Nc1c(C)cc(C)c2c1C(=O)C(=O)c1c(-c3ccc(C)cc3)coc1-2`, the IC50 in assay [1] (setting [3]) was 9.5 µM; in assay [2] (setting [4]), 5.6 µM.
For `CC[C@@]1(O)C(=O)OCc2c1cc1n(c2=O)Cc2cc3cc(O)ccc3nc2-1` [HYDROXYCAMPTOTHECIN], the IC50 was 1.09 µM in assay [1] (setting [3]) and 0.37 µM in assay [2] (setting [4]).
In the case of `Cc1ccc(-c2coc3c2C(=O)C(=O)c2cc(C)cc(C)c2-3)cc1`, the results for the IC50 in assay [1] (setting [3]) and in assay [2] (setting [4]) were 12 µM and 23.3 µM, respectively.
